# Results published in ChEMBL document CHEMBL1811796, “Requirements for mammalian carboxylesterase inhibition by substituted ethane-1,2-diones” (Bioorg Med Chem, 2011).
# Active and inactive are the calls of the source. The rule behind the calls is not given here.
# Legend:
# Acetylcholinesterase = Acetylcholinesterase (Homo sapiens, UniProt P22303); assay: Inhibition of human acetylcholinesterase using acetylthiocholine as substrate by spectrophotometry
# In short: (§1)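 Human AChE and BChE were commercial enzymes. Substrate was 1 mM acetylthiocholine for AChE and 1 mM butyrylthiocholine for BChE.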
# Liver carboxylesterase 1 [1] = biological target: T1, Liver carboxylesterase 1 (Oryctolagus cuniculus, UniProt P12337); assay: Inhibition of rabbit liver carboxylesterase using o-nitrophenyl acetate as substrate after for 5 mins by spectrophotometry
# T1 sequence (P12337 whole entry): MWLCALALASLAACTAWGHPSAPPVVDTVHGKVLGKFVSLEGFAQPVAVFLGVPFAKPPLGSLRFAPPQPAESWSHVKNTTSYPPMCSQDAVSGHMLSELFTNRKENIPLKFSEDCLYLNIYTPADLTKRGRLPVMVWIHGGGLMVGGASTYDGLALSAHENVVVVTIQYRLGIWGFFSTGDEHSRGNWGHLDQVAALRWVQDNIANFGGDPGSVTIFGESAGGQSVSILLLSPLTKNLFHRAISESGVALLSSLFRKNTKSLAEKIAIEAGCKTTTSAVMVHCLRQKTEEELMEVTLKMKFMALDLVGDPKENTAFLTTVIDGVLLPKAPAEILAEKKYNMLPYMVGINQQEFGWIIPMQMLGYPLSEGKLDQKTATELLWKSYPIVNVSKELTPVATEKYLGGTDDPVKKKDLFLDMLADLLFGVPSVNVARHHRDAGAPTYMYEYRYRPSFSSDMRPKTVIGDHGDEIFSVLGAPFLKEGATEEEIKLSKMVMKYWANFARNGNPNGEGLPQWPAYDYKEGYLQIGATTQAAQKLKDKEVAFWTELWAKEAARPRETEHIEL
# In short: (§2)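 hCE1 and rabbit liver CE were purified from baculovirus-infected Spodoptera frugiperda cells, with 3 mM o-nitrophenyl acetate as substrate. A4₂₀ was read every 15 s for 5 min versus no-inhibitor wells. Screening was at 100 μM; compounds giving >50% reduction were rescreened from 1 pM to 100 μM. Ki came from fitting a partial-inhibition (α, β) model.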
# Liver carboxylesterase 1 [2] = biological target: T2, Liver carboxylesterase 1 (Homo sapiens, UniProt P23141); assay: Inhibition of human liver carboxylesterase1 using o-nitrophenyl acetate as substrate after 5 mins by spectrophotometry; in short: as §2
# T2 sequence (P23141 whole entry): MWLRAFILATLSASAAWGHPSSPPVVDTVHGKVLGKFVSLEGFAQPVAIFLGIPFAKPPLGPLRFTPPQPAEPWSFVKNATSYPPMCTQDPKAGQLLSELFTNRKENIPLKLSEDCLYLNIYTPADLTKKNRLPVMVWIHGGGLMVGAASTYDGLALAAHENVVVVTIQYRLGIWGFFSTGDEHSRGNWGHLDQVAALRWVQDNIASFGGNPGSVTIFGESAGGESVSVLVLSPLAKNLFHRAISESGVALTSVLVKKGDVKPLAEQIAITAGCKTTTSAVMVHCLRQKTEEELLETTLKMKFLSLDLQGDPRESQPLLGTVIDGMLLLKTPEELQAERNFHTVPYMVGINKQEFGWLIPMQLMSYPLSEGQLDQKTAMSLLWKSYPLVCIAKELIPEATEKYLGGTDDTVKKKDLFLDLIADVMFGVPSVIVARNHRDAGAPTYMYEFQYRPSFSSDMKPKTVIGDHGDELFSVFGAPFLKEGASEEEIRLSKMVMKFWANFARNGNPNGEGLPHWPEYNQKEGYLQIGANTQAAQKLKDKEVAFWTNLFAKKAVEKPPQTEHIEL
# Cholinesterase = Cholinesterase (Homo sapiens, UniProt P06276); assay: Inhibition of human butyrylcholinesterase using butyrylthiocholine as substrate by spectrophotometry; in short: as §1
# Chain of Cholinesterase (P06276 whole entry): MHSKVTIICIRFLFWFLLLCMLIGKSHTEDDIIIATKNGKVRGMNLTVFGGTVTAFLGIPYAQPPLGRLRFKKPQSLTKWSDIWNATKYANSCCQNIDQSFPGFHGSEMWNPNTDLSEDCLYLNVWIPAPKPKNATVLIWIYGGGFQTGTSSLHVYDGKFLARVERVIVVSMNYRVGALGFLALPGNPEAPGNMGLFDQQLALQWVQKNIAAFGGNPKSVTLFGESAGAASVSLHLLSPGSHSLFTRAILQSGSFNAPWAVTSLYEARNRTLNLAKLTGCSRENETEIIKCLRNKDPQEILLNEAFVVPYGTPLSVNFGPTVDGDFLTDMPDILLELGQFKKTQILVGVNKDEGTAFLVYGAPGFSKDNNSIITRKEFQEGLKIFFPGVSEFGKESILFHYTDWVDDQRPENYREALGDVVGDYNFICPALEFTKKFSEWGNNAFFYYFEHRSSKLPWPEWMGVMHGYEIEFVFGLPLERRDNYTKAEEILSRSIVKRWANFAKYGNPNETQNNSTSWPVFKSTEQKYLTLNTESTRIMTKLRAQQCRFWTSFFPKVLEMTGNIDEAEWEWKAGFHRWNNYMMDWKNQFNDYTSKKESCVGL
# Cocaine esterase [3] = biological target: T3, Cocaine esterase (Homo sapiens, UniProt O00748); assay: Inhibition of human intestinal carboxylesterase using o-nitrophenyl acetate as substrate after 5 mins by spectrophotometry
# T3 sequence (O00748 whole entry): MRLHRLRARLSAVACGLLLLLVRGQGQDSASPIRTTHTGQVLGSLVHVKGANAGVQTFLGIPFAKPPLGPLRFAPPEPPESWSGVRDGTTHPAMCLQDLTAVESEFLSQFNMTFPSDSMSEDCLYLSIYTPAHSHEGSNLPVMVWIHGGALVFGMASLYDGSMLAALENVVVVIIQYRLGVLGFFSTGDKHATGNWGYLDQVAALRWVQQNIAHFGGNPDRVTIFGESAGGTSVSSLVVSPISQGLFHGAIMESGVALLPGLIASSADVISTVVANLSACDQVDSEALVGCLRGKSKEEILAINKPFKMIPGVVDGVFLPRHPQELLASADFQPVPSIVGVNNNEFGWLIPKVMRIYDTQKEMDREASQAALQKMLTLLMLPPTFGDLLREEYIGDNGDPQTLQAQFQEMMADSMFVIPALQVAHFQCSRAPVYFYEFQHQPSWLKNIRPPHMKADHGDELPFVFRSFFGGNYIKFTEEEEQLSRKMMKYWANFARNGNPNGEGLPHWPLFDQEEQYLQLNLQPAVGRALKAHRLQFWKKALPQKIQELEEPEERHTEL
# [4] = Stability of the compound assessed as hydrolysis liberating phenol in aqueous solution at pH 7.4 after 5 mins; format: physicochemical; settings: read-out: Activity
# In short: (§3)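 Compound at 200 μM in 50 mM Hepes pH 7.4, held 1, 5 or 20 min at rt or 37°C, with or without CE. Reactions were stopped with acetonitrile. Products were identified by reverse-phase HPLC with UV detection against phenol/thiophenol/aniline marker standards and no-enzyme samples.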
# [5] = Cytotoxicity against human U373MG cells expressing human intestinal carboxylesterase after 4 days in drug free medium by coulter counter; format: functional, cell-based, U-373MG ATCC; settings: U373 MG, 96 h
# [6] = Cytotoxicity against human U373MG cells expressing human intestinal carboxylesterase after 4 days in drug free medium by coulter counter in presence of CPT-11; format: functional, cell-based, U-373MG ATCC; settings: U373 MG, 96 h
# In short: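 U373MG cells stably expressing hiCE, seeded at 50,000 cells/well and left to adhere overnight. Cells were pre-incubated 1 h with inhibitor (10 μM), then exposed 2 h to inhibitor plus CPT-11 (0–100 μM). After washing, cells grew 4 days (~3 doublings) in drug-free medium and were counted. Runs were in triplicate, with survival compared to inhibitor-free controls. IC50 was taken from survival curves.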
# [7] = biological target: T4, intestinal carboxylesterase (cocaine esterase) (Homo sapiens, UniProt O00748); assay: Inhibition of intestinal carboxylesterase in human U373MG cells using 4-methylumbelliferone acetate as substrate at 10 uM after 1 hrs pre-incubation by fluorimetry; format: cell-based, U-373MG ATCC; settings: U373MG cells with intestinal carboxylesterase, probe 4-methylumbelliferone acetate
# T4 sequence (O00748 whole entry): T3 sequence (O00748 whole entry)
# Cocaine esterase [8] = biological target: T3, Cocaine esterase; assay: Inhibition of human intestinal carboxylesterase assessed as hydrolysis of CPT-11 after 5 mins by HPLC
# U373 MG = assay: Reduction of CPT-11 induced cytotoxicity against human U373MG cells at 10 uM pre-incubated for 1 hr measured after 4 days in drug free medium by coulter counter; format: functional, cell-based; settings: U-373MG ATCC
# In short: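 U373MG cells expressing hiCE were plated at 50,000 cells/well and left to adhere overnight. They got 1 h pre-incubation with 10 μM inhibitor, then 2 h with inhibitor plus CPT-11 (0–100 μM). Cells were washed, grown 4 days drug-free and Coulter-counted. Runs were in triplicate against no-inhibitor controls, and IC50 came from survival curves.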
# [9] = Stability of the compound assessed as hydrolysis liberating thiophenol in aqueous solution at pH 7.4 after 5 mins; format: physicochemical; parameters: scale not given: the % may be the effect or the level left; settings: buffer, pH 7.4, 5 min; in short: as §3
# Chain of Acetylcholinesterase (P22303 whole entry): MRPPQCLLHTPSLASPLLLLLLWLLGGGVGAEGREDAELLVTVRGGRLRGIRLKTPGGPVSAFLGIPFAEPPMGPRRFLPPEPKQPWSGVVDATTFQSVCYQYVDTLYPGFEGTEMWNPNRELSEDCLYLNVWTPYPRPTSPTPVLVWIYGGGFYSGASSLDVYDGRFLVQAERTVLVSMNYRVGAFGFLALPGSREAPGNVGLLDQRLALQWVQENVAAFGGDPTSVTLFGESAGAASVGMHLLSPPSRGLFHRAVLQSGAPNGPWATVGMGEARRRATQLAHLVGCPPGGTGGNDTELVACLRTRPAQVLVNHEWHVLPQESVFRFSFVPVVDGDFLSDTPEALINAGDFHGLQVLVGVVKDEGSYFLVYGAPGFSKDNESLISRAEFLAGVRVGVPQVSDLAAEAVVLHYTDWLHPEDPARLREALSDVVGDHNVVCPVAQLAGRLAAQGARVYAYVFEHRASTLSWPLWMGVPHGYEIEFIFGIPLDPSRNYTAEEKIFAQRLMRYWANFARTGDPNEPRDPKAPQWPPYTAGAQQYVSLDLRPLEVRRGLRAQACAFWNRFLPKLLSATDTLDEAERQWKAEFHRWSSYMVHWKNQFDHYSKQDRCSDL
compound,measurement,setting,value
CCCCCC(=O)C(=O)c1ccccc1,Ki,Acetylcholinesterase,> 100 µM
same,Ki,Liver carboxylesterase 1 [1],0.11 µM
same,Ki,Liver carboxylesterase 1 [2],6.65 nM
same,Ki,Cholinesterase,> 100 µM
CCCCC(=O)C(=O)c1ccccc1,Ki,Acetylcholinesterase,> 100 µM
same,Ki,Liver carboxylesterase 1 [2],26.1 nM
same,Ki,Cholinesterase,> 100 µM
O=C(Oc1ccccc1)C(=O)Oc1ccccc1 [DIPHENYL ETHANEDIOAT],Ki,Acetylcholinesterase,> 100 µM
same,Ki,Liver carboxylesterase 1 [1],> 100 µM
same,Ki,Liver carboxylesterase 1 [2],> 100000 nM
same,Ki,Cocaine esterase [3],> 100 µM
same,degraded at 5 min,[4],> 40%
same,Ki,Cholinesterase,> 100 µM
O=C(C(=O)c1ccccc1)c1ccccc1 [BENZIL],IC50,[5],> 100 µM
same,IC50,[6],22.9 µM
CCCCCCC(=O)C(=O)c1ccccc1,Ki,Acetylcholinesterase,> 100 µM
same,Ki,Liver carboxylesterase 1 [1],0.0281 µM
same,Ki,Liver carboxylesterase 1 [2],2.19 nM
same,IC50,[5],> 100 µM
same,IC50,[6],10.2 µM
same,Ki,Cholinesterase,> 100 µM
CCCCCCCCC(=O)C(=O)CCCCCCCC,Ki,Acetylcholinesterase,> 100 µM
same,Ki,Liver carboxylesterase 1 [2],0.84 nM
same,Ki,Cholinesterase,> 100 µM
O=C(Nc1ccccc1)C(=O)Nc1ccccc1,Ki,Acetylcholinesterase,> 100 µM
same,Ki,Liver carboxylesterase 1 [1],> 100 µM
same,Ki,Liver carboxylesterase 1 [2],> 100000 nM
same,Ki,Cocaine esterase [3],> 100 µM
same,Ki,Cholinesterase,> 100 µM
O=C(Cc1ccccc1)C(=O)C(Br)c1ccccc1 (stereo not given),Ki,Acetylcholinesterase,> 100 µM
same,Ki,Liver carboxylesterase 1 [1],3.68 µM
same,Ki,Liver carboxylesterase 1 [2],2630 nM
same,Ki,Cholinesterase,> 100 µM
O=C(C(=O)C(Br)c1ccccc1)C(Br)c1ccccc1 (stereo not given),Ki,Acetylcholinesterase,> 100 µM
same,Ki,Liver carboxylesterase 1 [2],107 nM
same,Ki,Cholinesterase,> 100 µM
CCCC(=O)C(=O)c1ccccc1,Ki,Acetylcholinesterase,> 100 µM
same,Ki,Liver carboxylesterase 1 [2],102 nM
same,Ki,Cholinesterase,> 100 µM
CCC(=O)C(=O)c1ccccc1,Ki,Acetylcholinesterase,> 100 µM
same,Ki,Liver carboxylesterase 1 [1],12.5 µM
same,Ki,Liver carboxylesterase 1 [2],1550 nM
same,Ki,Cocaine esterase [3],2.42 µM
same,"inhibition at 1 h, 10 µM",[7],70.3%
same,Ki,Cholinesterase,> 100 µM
same,Ki,Cocaine esterase [8],2010 nM
CCCCC(=O)C(=O)CCCC,Ki,Acetylcholinesterase,> 100 µM
same,Ki,Liver carboxylesterase 1 [2],46.6 nM
same,Ki,Cholinesterase,> 100 µM
CCCCCCC(=O)C(=O)CCCCCC,Ki,Acetylcholinesterase,> 100 µM
same,Ki,Liver carboxylesterase 1 [2],4.8 nM
same,IC50,[5],> 100 µM
same,Activity,U373 MG,inactive
same,IC50,[6],4 µM
same,Ki,Cholinesterase,> 100 µM
CCCC(=O)C(=O)CCC,Ki,Acetylcholinesterase,> 100 µM
same,Ki,Liver carboxylesterase 1 [1],17.8 µM
same,Ki,Liver carboxylesterase 1 [2],8060 nM
same,Ki,Cholinesterase,> 100 µM
CCC(=O)C(=O)CC,Ki,Acetylcholinesterase,> 100 µM
same,Ki,Liver carboxylesterase 1 [1],> 100 µM
same,Ki,Liver carboxylesterase 1 [2],> 100000 nM
same,Ki,Cocaine esterase [3],> 100 µM
same,Ki,Cholinesterase,> 100 µM
O=C(Sc1ccccc1)C(=O)Sc1ccccc1,Ki,Acetylcholinesterase,> 100 µM
same,Ki,Liver carboxylesterase 1 [1],> 100 µM
same,Ki,Liver carboxylesterase 1 [2],> 100000 nM
same,Activity,[9],> 40%
same,Ki,Cocaine esterase [3],> 100 µM
same,Ki,Cholinesterase,> 100 µM
CCCCCCCC(=O)C(=O)CCCCCCC,Ki,Acetylcholinesterase,> 100 µM
same,Ki,Liver carboxylesterase 1 [2],7.6 nM
same,Ki,Cholinesterase,> 100 µM
CCc1c2c(nc3ccc(OC(=O)N4CCC(N5CCCCC5)CC4)cc13)-c1cc3c(c(=O)n1C2)COC(=O)[C@]3(O)CC,IC50,[5],3.6 µM
O=C(Cc1ccccc1)C(=O)Cc1ccccc1,Ki,Acetylcholinesterase,> 100 µM
same,Ki,Liver carboxylesterase 1 [1],> 100 µM
same,Ki,Liver carboxylesterase 1 [2],3080 nM
same,Ki,Cocaine esterase [3],21.6 µM
same,Ki,Cholinesterase,> 100 µM
O=C(C(=O)C1CCCCC1)C1CCCCC1,Ki,Liver carboxylesterase 1 [1],0.027 µM
same,Ki,Liver carboxylesterase 1 [2],5 nM
same,Ki,Cocaine esterase [3],0.072 µM
CCCCCC(=O)C(=O)CCCCC,Ki,Acetylcholinesterase,> 100 µM
same,Ki,Liver carboxylesterase 1 [2],3 nM
same,Ki,Cholinesterase,> 100 µM
